Test results reported in ChEMBL document CHEMBL4368870, “Design, synthesis and biological evaluation of novel 2-phenyl pyrimidine derivatives as potent Bruton's tyrosine kinase (BTK) inhibitors” (Medchemcomm, 2019).
pIC50: −log10 of the molar value. Active and inactive are the calls of the source. No cut-off for these calls is given here.

What was measured:
[1] = system: Ramos; assay: Antiproliferative activity against human Ramos cells after 48 hrs by MTT assay; assay type: functional, cell-based
Procedure, shortened: (§1)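 Cell proliferation read by MTT in three […] (HL60, Raji, Ramos), all said to over-express BTK. IC50 values were determined for each line.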

[2] = system: Ramos; assay: Cell cycle arrest in human Ramos cells assessed as accumulation of cells at S phase at 5 uM after 48 hrs by propidium iodide staining-based flow cytometric analysis (reference value: 71.08%); assay type: functional
Procedure, shortened: (§2)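 Ramos cells incubated 48 h with 5 μM test agent, DMSO as blank control; DNA content by flow cytometry gives the share of cells in each cell-cycle phase.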

[3] = system: Ramos; assay: Cell cycle arrest in human Ramos cells assessed as apoptotic cells at 5 uM after 48 hrs by propidium iodide staining-based flow cytometric analysis (reference value: 5.03%); assay type: functional
[4] = system: Ramos; assay: Induction of apoptosis in human Ramos cells assessed as early apoptotic cells at 5 uM after 48 hrs by propidium iodide staining-based flow cytometric analysis (reference value: 1.08%); assay type: functional
[5] = system: Ramos; assay: Cell cycle arrest in human Ramos cells assessed as accumulation of cells at G2/M phase at 5 uM after 48 hrs by propidium iodide staining-based flow cytometric analysis (reference value: 4.26%); assay type: functional; procedure, shortened: as §2
[6] = biological target: Tyrosine-protein kinase BTK (Homo sapiens) (UniProt Q06187); assay: Inhibition of BTK phosphorylation at Tyr223 residue in human Ramos cells at 100 to 9000 nM after 24 hrs by Western blot analysis; assay type: cell-based
[7] = system: Ramos; assay: Induction of apoptosis in human Ramos cells assessed as late apoptotic cells at 5 uM after 48 hrs by propidium iodide staining-based flow cytometric analysis (reference value: 0.98%); assay type: functional
[8] = system: HL-60; assay: Antiproliferative activity against human HL60 cells after 48 hrs by MTT assay; assay type: functional, cell-based; settings: HL-60, 48 h; procedure, shortened: as §1
[9] = system: Ramos; assay: Induction of apoptosis in human Ramos cells assessed as viable cells at 5 uM after 48 hrs by propidium iodide staining-based flow cytometric analysis (reference value: 96.83%); assay type: functional; settings: read-out: Activity
[10] = system: Ramos; assay: Cell cycle arrest in human Ramos cells assessed as accumulation of cells at G0/G1 phase at 5 uM after 48 hrs by propidium iodide staining-based flow cytometric analysis (reference value: 24.65%); assay type: functional; procedure, shortened: as §2
[11] = system: Raji; assay: Antiproliferative activity against human Raji cells after 48 hrs by MTT assay; assay type: functional, cell-based; procedure, shortened: as §1
[12] = system: Ramos; assay: Induction of apoptosis in human Ramos cells assessed as necrotic cells at 5 uM after 48 hrs by propidium iodide staining-based flow cytometric analysis (reference value: 1.11%); assay type: functional
[13] = biological target: Tyrosine-protein kinase BTK (Homo sapiens) (UniProt Q06187); assay: Inhibition of BTK in human Ramos cells assessed as reduction in PLCgamma-2 phosphorylation at Try1217 residue at 100 to 9000 nM after 24 hrs by Western blot analysis; assay type: cell-based
[14] = system: Raji; assay: Antiproliferative activity against human Raji cells at 40 uM after 72 hrs by MTT assay relative to control; assay type: functional
Procedure, shortened: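 Raji cells were exposed to the compound over a range of concentrations and treatment times, with the MTT-based viability read-out taken up to 72 h. The 40 μM, 72 h point is expressed as viability relative to control.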

[15] = system: Raji; assay: Antiproliferative activity against human Raji cells at 5 uM by MTT assay; assay type: functional, cell-based; settings: TDE = time-dependent effect
Procedure, shortened: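 Raji cells, proliferation by MTT; viability followed over treatment time at 5 μM.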

Tyrosine-protein kinase BTK (Homo sapiens), sequence (Q06187 whole entry): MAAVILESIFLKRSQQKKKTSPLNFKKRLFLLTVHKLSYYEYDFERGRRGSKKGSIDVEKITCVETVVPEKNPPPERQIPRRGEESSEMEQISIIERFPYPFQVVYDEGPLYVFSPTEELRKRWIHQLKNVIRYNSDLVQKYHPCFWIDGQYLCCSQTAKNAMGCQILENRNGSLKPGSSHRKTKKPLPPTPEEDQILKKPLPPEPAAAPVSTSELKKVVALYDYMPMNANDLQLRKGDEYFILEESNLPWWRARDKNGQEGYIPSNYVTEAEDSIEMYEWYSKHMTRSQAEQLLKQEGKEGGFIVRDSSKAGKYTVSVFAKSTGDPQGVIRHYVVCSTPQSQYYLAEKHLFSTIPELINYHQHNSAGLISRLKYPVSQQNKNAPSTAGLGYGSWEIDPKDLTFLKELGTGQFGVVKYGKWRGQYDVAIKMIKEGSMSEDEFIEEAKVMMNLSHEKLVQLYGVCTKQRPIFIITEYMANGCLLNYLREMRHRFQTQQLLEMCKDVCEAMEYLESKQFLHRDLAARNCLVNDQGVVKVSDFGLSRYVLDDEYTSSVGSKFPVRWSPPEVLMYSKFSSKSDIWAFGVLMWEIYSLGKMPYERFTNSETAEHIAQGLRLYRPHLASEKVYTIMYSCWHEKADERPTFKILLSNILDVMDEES

Compound	pIC50 [1]	Activity [2] [%]	Activity [3] [%]	Activity [4] [%]	Activity [5] [%]	inhibition [6]	Activity [7] [%]	pIC50 [8]	viability at 5 µM [9] [%]	Activity [10] [%]	pIC50 [11]	Activity [12] [%]	inhibition [13]	Activity [14] [%]	Activity [15]
C=CC(=O)Nc1ccc(-c2nc(Cl)cc(Nc3ccc(C(=O)Nc4cccc(C)c4)cc3)n2)cc1	5.27	59.51	13.91	25.8	4.21	Active	12.7	5.44	61.3	36.27	5.16	0.23	Active	90	Tde
C=CC(=O)Nc1ccc(-c2nc(Cl)cc(Nc3ccc(C(=O)N4CCCC4)cc3)n2)cc1	4.98	–	–	–	–	–	–	4.80	–	–	4.72	–	–	–	–
C=CC(=O)Nc1ccc(-c2nc(Cl)cc(Nc3ccc(C(=O)N(CC)CC)cc3)n2)cc1	4.95	–	–	–	–	–	–	5.03	–	–	4.90	–	–	–	–
C=CC(=O)Nc1ccc(-c2nc(Cl)cc(Nc3ccc(C(=O)N4CCOCC4)cc3)n2)cc1	5.14	–	–	–	–	–	–	5.23	–	–	4.83	–	–	–	–
C=CC(=O)N1CCC[C@@H](n2nc(-c3ccc(Oc4ccccc4)cc3)c3c(N)ncnc32)C1 [IBRUTINIB]	5.64	65.18	4.33	5.12	4.26	–	2.71	5.45	91.8	30.5	4.84	0.37	–	–	Tde
C=CC(=O)Nc1ccc(-c2nc(Cl)cc(Nc3ccc(C(=O)N(C)C)cc3)n2)cc1	< 4.30	–	–	–	–	–	–	< 4.30	–	–	4.37	–	–	–	–
C=CC(=O)Nc1ccc(-c2nc(Cl)cc(Nc3ccc(C(=O)Nc4cc(C(F)(F)F)cc(C(F)(F)F)c4)cc3)n2)cc1	5.21	–	–	–	–	–	–	5.32	–	–	5.03	–	–	–	–
C=CC(=O)Nc1ccc(-c2nc(Cl)cc(Nc3ccc(C(=O)Nc4cc(C)ccc4C)cc3)n2)cc1	4.77	–	–	–	–	–	–	4.83	–	–	4.68	–	–	–	–
